Data reported in ChEMBL document CHEMBL1131239, “Orally active benzamide antipsychotic agents with affinity for dopamine D2, serotonin 5-HT1A, and adrenergic alpha1 receptors” (J Med Chem, 1998).

Columns and labels:
[1] = biological target: T1, 5-hydroxytryptamine receptor 1A (Rattus norvegicus, UniProt P19327); experiment: Compound was evaluated for its binding affinity against 5-hydroxytryptamine 1A receptor from rat cerebral cortex; format: tissue-based
T1 sequence (P19327 whole entry): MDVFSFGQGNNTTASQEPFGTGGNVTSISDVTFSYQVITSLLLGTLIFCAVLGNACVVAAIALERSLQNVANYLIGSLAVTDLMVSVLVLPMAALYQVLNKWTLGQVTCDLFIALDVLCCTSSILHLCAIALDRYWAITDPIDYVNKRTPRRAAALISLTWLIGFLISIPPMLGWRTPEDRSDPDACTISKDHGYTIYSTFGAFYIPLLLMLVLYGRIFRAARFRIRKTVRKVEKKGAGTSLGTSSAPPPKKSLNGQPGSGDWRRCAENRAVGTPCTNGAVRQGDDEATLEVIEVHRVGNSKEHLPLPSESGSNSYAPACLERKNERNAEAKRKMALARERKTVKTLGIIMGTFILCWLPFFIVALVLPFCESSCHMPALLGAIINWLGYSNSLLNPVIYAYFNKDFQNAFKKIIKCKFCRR

[2] = biological target: T2, Adrenergic receptor alpha-1 (Rattus norvegicus, UniProt P15823+P23944+P43140); experiment: Binding affinity against Alpha-1 adrenergic receptor from rat cerebral cortex; format: tissue-based
T2 sequence (P15823 whole entry): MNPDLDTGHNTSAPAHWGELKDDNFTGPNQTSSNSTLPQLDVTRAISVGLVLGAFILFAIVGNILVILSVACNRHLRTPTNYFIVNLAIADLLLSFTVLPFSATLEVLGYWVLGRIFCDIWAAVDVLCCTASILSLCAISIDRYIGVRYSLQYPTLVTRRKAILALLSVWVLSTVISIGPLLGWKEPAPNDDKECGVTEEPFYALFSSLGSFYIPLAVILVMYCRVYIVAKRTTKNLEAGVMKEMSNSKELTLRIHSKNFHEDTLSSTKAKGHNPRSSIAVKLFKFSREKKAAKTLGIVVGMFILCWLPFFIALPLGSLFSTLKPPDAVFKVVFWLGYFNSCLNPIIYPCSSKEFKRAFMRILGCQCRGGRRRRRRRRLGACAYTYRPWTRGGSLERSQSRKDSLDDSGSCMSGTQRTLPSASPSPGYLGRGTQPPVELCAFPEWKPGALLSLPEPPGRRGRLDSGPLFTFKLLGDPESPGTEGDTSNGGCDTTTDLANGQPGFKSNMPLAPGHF
T2 sequence (P23944 whole entry): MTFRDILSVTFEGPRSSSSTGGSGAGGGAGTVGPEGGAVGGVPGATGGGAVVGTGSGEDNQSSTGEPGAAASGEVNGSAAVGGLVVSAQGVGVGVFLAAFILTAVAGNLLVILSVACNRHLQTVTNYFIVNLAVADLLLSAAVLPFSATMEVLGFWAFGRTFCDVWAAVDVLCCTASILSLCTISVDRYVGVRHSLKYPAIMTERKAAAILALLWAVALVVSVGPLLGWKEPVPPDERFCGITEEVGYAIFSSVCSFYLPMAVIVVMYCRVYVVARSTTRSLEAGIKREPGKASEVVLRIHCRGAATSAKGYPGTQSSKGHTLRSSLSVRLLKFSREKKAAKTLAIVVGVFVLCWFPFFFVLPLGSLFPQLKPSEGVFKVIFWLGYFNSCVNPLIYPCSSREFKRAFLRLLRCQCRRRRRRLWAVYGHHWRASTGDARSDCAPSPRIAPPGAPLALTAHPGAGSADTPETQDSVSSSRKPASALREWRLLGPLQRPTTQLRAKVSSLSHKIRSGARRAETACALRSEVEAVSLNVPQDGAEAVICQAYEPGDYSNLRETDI
T2 sequence (P43140 whole entry): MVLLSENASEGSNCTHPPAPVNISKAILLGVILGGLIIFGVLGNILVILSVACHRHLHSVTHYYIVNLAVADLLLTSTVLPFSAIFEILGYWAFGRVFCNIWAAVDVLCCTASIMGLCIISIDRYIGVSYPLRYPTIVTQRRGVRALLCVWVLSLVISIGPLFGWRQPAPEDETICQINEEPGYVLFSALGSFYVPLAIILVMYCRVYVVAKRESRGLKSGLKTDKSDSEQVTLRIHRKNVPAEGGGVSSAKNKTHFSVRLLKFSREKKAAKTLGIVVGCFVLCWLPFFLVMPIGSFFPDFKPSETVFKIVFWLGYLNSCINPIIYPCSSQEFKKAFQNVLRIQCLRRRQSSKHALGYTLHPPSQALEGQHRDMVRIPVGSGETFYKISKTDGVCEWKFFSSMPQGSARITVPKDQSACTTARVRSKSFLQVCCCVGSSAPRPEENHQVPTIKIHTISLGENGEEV

Rattus norvegicus [3] = experiment: (§1) compound was tested for antipsychotic activity by conditioned avoidance response(CAR) assay in rats with a pretreatment period of 30 min upon intra peritoneal administration at a concentration of 15 mg/kg.; format: functional
Method in brief: (§2)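 Trained rats (N = 4) were run in 1-h sessions on two consecutive days, with the experimenter blind to drug and dose. Fed rats had food and water until placed in the test chambers. Fasted rats had no food overnight before the experiment.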

Rattus norvegicus [4] = experiment: compound was tested for antipsychotic activity by conditioned avoidance response(CAR) assay in rats with a pretreatment period of 30 min upon intra peritoneal administration at a concentration of 5 mg/kg.; format: functional
Method in brief: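 Rat conditioned avoidance test modified from Martin et al. Trained rats (N = 4) were run in 1-h sessions on two consecutive days. Fed animals had food and water until placed in the test chambers. Dosing was ip with 30 min pretreatment, and activity was expressed as percent inhibition at the stated dose.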

Rattus norvegicus [5] = experiment: as §1; format: functional; remark: listed apart in the source
Rattus norvegicus [6] = experiment: compound was tested for antipsychotic activity by conditioned avoidance response(CAR) assay in rats with a pretreatment period of 30 min upon intra peritoneal administration at a concentration of 1 mg/kg.; format: functional; method in brief: as §2
Rattus norvegicus [7] = experiment: Percent catalepsy in male Spargue-Dawley rat at pretreatment time 240 mins and when administered ip at dose 50 mg/kg; format: functional; details: route intraperitoneal
Method in brief: (§3)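 Catalepsy in rats, groups of five per drug treatment, scored blind to drug and dose. Each session included a saline or vehicle negative control and a haloperidol 2 mg/kg positive control. Deaths during the experiment were recorded in the catalepsy column as number dead out of five.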

Rattus norvegicus [8] = experiment: Percent catalepsy in male Spargue-Dawley rat at pretreatment time 60 mins and when administered ip at dose 50 mg/kg; format: functional; details: route intraperitoneal; method in brief: as §3
Rattus norvegicus [9] = experiment: compound was tested for antipsychotic activity by conditioned avoidance response(CAR) assay in rats with a pretreatment period of 60 min upon peroral administration at a concentration of 20 mg/kg.; format: functional; details: route oral
Rattus norvegicus [10] = experiment: compound was tested for antipsychotic activity by conditioned avoidance response(CAR) assay in rats with a pretreatment period of 30 min upon peroral administration; format: functional; details: po; method in brief: as §2

Structure (SMILES)	Ki [1] [nM]	Ki [2] [nM]	inhibition in vivo at 15 mg/kg (Rattus norvegicus [3]) [%]	inhibition in vivo at 5 mg/kg (Rattus norvegicus [4]) [%]	inhibition in vivo at 15 mg/kg (Rattus norvegicus [5]) [%]	inhibition in vivo at 1 mg/kg (Rattus norvegicus [6]) [%]	Catalepsy (Rattus norvegicus [7]) [%]	Catalepsy (Rattus norvegicus [8]) [%]	inhibition in vivo at 20 mg/kg (Rattus norvegicus [9]) [%]	ED50 (Rattus norvegicus [10]) [mg/kg]
CC(C)Oc1ccccc1N1CCN(Cc2cccc(C(=O)N3CCCCC3=O)c2)CC1	3.9	6.4	-92.4	-11.2						
CC(C)Oc1ccccc1N1CCN(Cc2cccc(C(=O)N3CCC3)c2)CC1	3.4	1.2			-87					
CCCc1ccccc1N1CCN(Cc2cccc(C(=O)N3CCCCC3)c2)CC1	9.1	16			-0.7					
O=C(c1cccc(CN2CCN(c3ccccc3Cl)CC2)c1)N1CCCCC1	8.2	16		-67.9	-68.6					
COCCN1CCN(Cc2cccc(C(=O)N3CCCCCC3)c2)CC1		> 1000								
CC(C)Oc1ccccc1N1CCN(Cc2cccc(C(=O)N3CCOCC3)c2)CC1	3.2	29		-95.4		-94.5			-96.2	
O=C(c1cccc(CN2CCN(c3ccccc3)CC2)c1)N1CCCCC1	7.2	44		-2.2	-82.1					
CC(C)Oc1ccccc1N1CCN(C(C)c2cccc(C(=O)N3CCCCC3)c2)CC1 (stereo not given)	> 1000	87	-7.1							
O=C(c1cccc(CN2CCN(CCO)CC2)c1)N1CCCCCC1		> 1000		-2.1						
CN1CCN(Cc2cccc(C(=O)N3CCCCC3)c2)CC1		> 1000			0.4					
CC(C)Oc1ccccc1N1CCN(Cc2cccc(C(N)=O)c2)CC1	18	11.4		-88.5		-3			-1.1	
CC(C)Oc1ccccc1N1CCN(Cc2cccc(C(=O)NC3CCCCC3)c2)CC1	4.1	3.4		-17.6	-86.2					
O=C(c1cccc(CN2CCN(c3ncccn3)CC2)c1)N1CCCCC1	12			-17.9	-6.8					
CC(C)Oc1cc(F)ccc1N1CCN(Cc2cccc(C(=O)N3CCCCC3)c2)CC1	4.2	6		-82.6		-22.6	50	45.2		
CC(C)Oc1ccccc1C1(O)CCN(Cc2cccc(C(=O)N3CCCCC3)c2)CC1	> 1000	110		0.9						
CC(C)Oc1ccccc1N1CCN(Cc2cccc(C(=O)Nc3ccc(F)cc3)c2)CC1	11	11			-2.5					
CC(C)Oc1ccccc1N1CCN(CCCCc2ccc(C(=O)N3CCCCC3)cc2)CC1		284	-95.3							
O=C(c1cccc(CN2CCN(c3ccccc3F)CC2)c1)N1CCCCC1	16	27			-84.3					
CCN1CCCC1CNC(=O)c1cccc(CN2CCN(c3ccccc3OC(C)C)CC2)c1 (stereo not given)	121	486		-19.4	-74.9					
O=C(c1cccc(CN2CCN(c3ccc(Cl)cc3)CC2)c1)N1CCCCC1	121	486			-4.7					
O=C(c1cccc(CN2CCN(c3cccc([N+](=O)[O-])c3)CC2)c1)N1CCCCC1	24	> 1000		-1.3	-77.7					
CN1CCN(C2=Nc3cc(Cl)ccc3Nc3ccccc32)CC1 [CLOZAPINE]										9.3

Further lines, with some results ahead:

Ki [1] [nM]	Ki [2] [nM]	Structure (SMILES)	inhibition in vivo at 15 mg/kg (Rattus norvegicus [3]) [%]	inhibition in vivo at 5 mg/kg (Rattus norvegicus [4]) [%]	inhibition in vivo at 15 mg/kg (Rattus norvegicus [5]) [%]	inhibition in vivo at 1 mg/kg (Rattus norvegicus [6]) [%]	Catalepsy (Rattus norvegicus [7]) [%]	Catalepsy (Rattus norvegicus [8]) [%]	inhibition in vivo at 20 mg/kg (Rattus norvegicus [9]) [%]	ED50 (Rattus norvegicus [10]) [mg/kg]
1.2	1.2	CC(C)Oc1ccccc1N1CCN(Cc2cccc(C(=O)N(C)C3CCCCC3)c2)CC1		-98.9		-9.3	58.1	0		
0.13	1.9	CC(C)Oc1ccccc1N1CCN(Cc2cccc(C(=O)N3CCCCCCC3)c2)CC1		-90.4		-24.5	17.6	34.4	-84.7	
0.8	3.3	O=C(c1cccc(CN2CCN(c3ccccc3C(F)(F)F)CC2)c1)N1CCCCC1		-5.5	-59.7					
0.8	3.3	CCCCN(CCCC)C(=O)c1cccc(CN2CCN(c3ccccc3OC(C)C)CC2)c1			-5.6					
1.8	57	O=C(c1cccc(CN2CCN(c3cccc4ccccc34)CC2)c1)N1CCCCC1			-18.8					
1.1	2.3	CC(C)Oc1ccccc1N1CCN(Cc2cccc(C(=S)N3CCCCC3)c2)CC1		-71.6						
1.2	11.4	O=C(c1cccc(CN2CCN(c3cccc(Cl)c3)CC2)c1)N1CCCCC1		-36.1			33.9	21.8	-27.9	
2.3	562	O=C(c1cccc(CN2CCN(c3cccc(C(F)(F)F)c3)CC2)c1)N1CCCCC1		-3.7	-71.6					
0.21	13	O=C(c1cccc(CN2CCN(c3ccc4ccoc4c3)CC2)c1)N1CCCCC1		-82.4						
2.5	19	N#Cc1ccccc1N1CCN(Cc2cccc(C(=O)N3CCCCC3)c2)CC1		-73.9		-5.3			-5.4	
2.5	2.1	CC(C)Oc1ccccc1N1CCN(CCc2ccc(C(=O)N3CCCCC3)cc2)CC1	-98.2			-1.1				
